In ChEMBL document CHEMBL1151705, “Novel azalides derived from 16-membered macrolides. Part II: Isolation of the linear 9-formylcarboxylic acid and its sequential macrocyclization with an amino alcohol or an azidoamine” (2008):
≈ marks a conversion by molar mass, not a printed value.

Key:
Type in all cases: functional
[1] = test system: Moraxella catarrhalis; assay: Antimicrobial activity against drug-susceptible Moraxella catarrhalis 2 after 20 hrs by agar dilution method; conditions: Moraxella catarrhalis, 20 h; read-out: MIC
Method in brief: (§1)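 Streptococci, H. influenzae and M. catarrhalis were precultured on blood agar plates. Suspensions of about 10⁶ CFU/ml were inoculated onto sensitivity disk agar supplemented with 5% horse blood and incubated at 37 °C for 20 h. MIC was read as the lowest drug concentration with no visible growth.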

[2] = test system: Staphylococcus aureus; assay: Antimicrobial activity against Staphylococcus aureus 5 expressing inducible ermB after 20 hrs by agar dilution method; conditions: Staphylococcus aureus, 20 h; read-out: MIC
Method in brief: (§2)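 Agar dilution MIC. S. aureus seed culture was grown in sensitivity test broth. Cell suspension (about 10⁶ CFU/ml) was inoculated onto sensitivity disk agar with 5% horse blood and incubated at 37 °C for 20 h. MIC was the lowest drug concentration that prevented visible growth.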

[3] = test system: Streptococcus pyogenes; assay: Antimicrobial activity against Streptococcus pyogenes 2 constitutively expressing ermB after 20 hrs by agar dilution method; method in brief: as §1
[4] = test system: Moraxella catarrhalis; assay: Antimicrobial activity against drug-susceptible Moraxella catarrhalis 1 after 20 hrs by agar dilution method; conditions: Moraxella catarrhalis, 20 h; read-out: MIC; method in brief: as §1
[5] = test system: Streptococcus pneumoniae; assay: Antimicrobial activity against Streptococcus pneumoniae 5 constitutively expressing ermB/mefA after 20 hrs by agar dilution method; conditions: Streptococcus pneumoniae, 20 h; read-out: MIC; method in brief: as §1
[6] = test system: Staphylococcus aureus; assay: Antimicrobial activity against drug-susceptible Staphylococcus aureus 3 after 20 hrs by agar dilution method; conditions: Staphylococcus aureus, 20 h; read-out: MIC; method in brief: as §2
[7] = test system: Haemophilus influenzae; assay: Antimicrobial activity against drug-susceptible Haemophilus influenzae 4 after 20 hrs by agar dilution method; conditions: Haemophilus influenzae, 20 h; read-out: MIC; method in brief: as §1
[8] = test system: Haemophilus influenzae; assay: Antimicrobial activity against drug-susceptible Haemophilus influenzae 2 after 20 hrs by agar dilution method; conditions: Haemophilus influenzae, 20 h; read-out: MIC; method in brief: as §1
[9] = test system: Haemophilus influenzae; assay: Antimicrobial activity against drug-susceptible Haemophilus influenzae 3 after 20 hrs by agar dilution method; conditions: Haemophilus influenzae, 20 h; read-out: MIC; method in brief: as §1
[10] = test system: Streptococcus pneumoniae; assay: Antimicrobial activity against drug-susceptible Streptococcus pneumoniae DP1 Type1 after 20 hrs by agar dilution method; conditions: Streptococcus pneumoniae, 20 h; read-out: MIC; method in brief: as §1
[11] = test system: Staphylococcus aureus; assay: Antimicrobial activity against drug-susceptible Staphylococcus aureus 2 after 20 hrs by agar dilution method; conditions: Staphylococcus aureus, 20 h; read-out: MIC; method in brief: as §2
[12] = test system: Streptococcus pneumoniae; assay: Antimicrobial activity against Streptococcus pneumoniae 8 expressing inducible ermB after 20 hrs by agar dilution method; conditions: Streptococcus pneumoniae, 20 h; read-out: MIC; method in brief: as §1
[13] = test system: Streptococcus pyogenes; assay: Antimicrobial activity against drug-susceptible Streptococcus pyogenes 1 after 20 hrs by agar dilution method; conditions: Streptococcus pyogenes, 20 h; read-out: MIC; method in brief: as §1
[14] = test system: Staphylococcus aureus; assay: Antimicrobial activity against drug-susceptible Staphylococcus aureus 209P JC-1 after 20 hrs by agar dilution method; conditions: Staphylococcus aureus, 209P, 20 h; read-out: MIC; method in brief: as §2
[15] = test system: Streptococcus pneumoniae; assay: Antimicrobial activity against Streptococcus pneumoniae 9 expressing mefA after 20 hrs by agar dilution method; conditions: Streptococcus pneumoniae, 20 h; read-out: MIC; method in brief: as §1
[16] = test system: Haemophilus influenzae; assay: Antimicrobial activity against drug-susceptible Haemophilus influenzae 1 after 20 hrs by agar dilution method; conditions: Haemophilus influenzae, 20 h; read-out: MIC; method in brief: as §1
[17] = test system: Streptococcus pneumoniae; assay: Antimicrobial activity against drug-susceptible Streptococcus pneumoniae 3 after 20 hrs by agar dilution method; conditions: Streptococcus pneumoniae, 20 h; read-out: MIC; method in brief: as §1
[18] = test system: Staphylococcus aureus; assay: Antimicrobial activity against Staphylococcus aureus 6 expressing inducible ermB after 20 hrs by agar dilution method; method in brief: as §2
[19] = test system: Staphylococcus aureus; assay: Antimicrobial activity against Staphylococcus aureus 4 constitutively expressing ermA after 20 hrs by agar dilution method; method in brief: as §2
[20] = test system: Streptococcus pyogenes; assay: Antimicrobial activity against Streptococcus pyogenes 3 expressing mefA after 20 hrs by agar dilution method; conditions: Streptococcus pyogenes, 20 h; read-out: MIC; method in brief: as §1
[21] = test system: Streptococcus pneumoniae; assay: Antimicrobial activity against Streptococcus pneumoniae 6 constitutively expressing ermB after 20 hrs by agar dilution method; conditions: Streptococcus pneumoniae, 20 h; read-out: MIC; method in brief: as §1
[22] = test system: Streptococcus pneumoniae; assay: Antimicrobial activity against drug-susceptible Streptococcus pneumoniae 2 after 20 hrs by agar dilution method; conditions: Streptococcus pneumoniae, 20 h; read-out: MIC; method in brief: as §1
[23] = test system: Streptococcus pneumoniae; assay: Antimicrobial activity against Streptococcus pneumoniae 10 expressing mefA after 20 hrs by agar dilution method; conditions: Streptococcus pneumoniae, 20 h; read-out: MIC; method in brief: as §1
[24] = test system: Streptococcus pneumoniae; assay: Antimicrobial activity against Streptococcus pneumoniae 7 expressing inducible ermB after 20 hrs by agar dilution method; conditions: Streptococcus pneumoniae, 20 h; read-out: MIC; method in brief: as §1
[25] = test system: Streptococcus pneumoniae; assay: Antimicrobial activity against Streptococcus pneumoniae 4 constitutively expressing ermB after 20 hrs by agar dilution method; conditions: Streptococcus pneumoniae, 20 h; read-out: MIC; method in brief: as §1

With CCOC(=O)[C@H]1[C@H](C)O[C@@H](O[C@H]2[C@H](N(C)C)[C@@H](O)[C@H](O[C@H]3[C@@H](CC=O)C[C@@H](C)[C@@H](O)CN(C)CC(/C=C/Cc4ccc5ncccc5c4)CCOC(=O)C[C@@H](OC(=O)CC)[C@@H]3OC)O[C@@H]2C)C[C@@]1(C)O (stereo not given in full) the MIC [1] was 1 µg/mL (≈ 1.01 µM), the MIC [2] was 0.13 µg/mL (≈ 0.132 µM) and the MIC [3] was > 128 µg/mL. The MIC [4] was 1 µg/mL (≈ 1.01 µM), the MIC [5] was > 128 µg/mL and the MIC [6] was 0.13 µg/mL (≈ 0.132 µM). It also gave an MIC [7] of 8 µg/mL (≈ 8.11 µM), an MIC [8] of 2 µg/mL (≈ 2.03 µM) and an MIC [9] of 8 µg/mL (≈ 8.11 µM). The MIC [10] was 0.015 µg/mL (≈ 0.0152 µM), the MIC [11] was 0.25 µg/mL (≈ 0.253 µM) and the MIC [12] was 2 µg/mL (≈ 2.03 µM). For the same compound, the MIC [13] was 0.03 µg/mL (≈ 0.0304 µM), the MIC [14] was 0.13 µg/mL (≈ 0.132 µM) and the MIC [15] was 0.015 µg/mL (≈ 0.0152 µM). It also gave an MIC [16] of 32 µg/mL (≈ 32.4 µM), an MIC [17] of 0.015 µg/mL (≈ 0.0152 µM) and an MIC [18] of 0.25 µg/mL (≈ 0.253 µM). For the same compound, the MIC [19] was > 128 µg/mL, the MIC [20] was 0.25 µg/mL (≈ 0.253 µM) and the MIC [21] was 128 µg/mL (≈ 130 µM). For the same compound, the MIC [22] was 0.03 µg/mL (≈ 0.0304 µM), the MIC [23] was 0.015 µg/mL (≈ 0.0152 µM) and the MIC [24] was 2 µg/mL (≈ 2.03 µM). The MIC [25] was > 128 µg/mL.
CCOC(=O)[C@H]1[C@H](C)O[C@@H](O[C@H]2[C@H](N(C)C)[C@@H](O)[C@H](O[C@H]3[C@@H](CC=O)C[C@@H](C)[C@@H](O)CN(C)CCC[C@H](C/C=C/c4cnc5ccccc5c4)OC(=O)C[C@@H](OC(=O)CC)[C@@H]3OC)O[C@@H]2C)C[C@@]1(C)O was tested, and the MIC [1] was 1 µg/mL (≈ 1.01 µM), the MIC [2] was 0.25 µg/mL (≈ 0.253 µM) and the MIC [3] was > 128 µg/mL. The MIC [4] was 1 µg/mL (≈ 1.01 µM), the MIC [5] was 128 µg/mL (≈ 130 µM) and the MIC [6] was 0.25 µg/mL (≈ 0.253 µM). It also gave an MIC [7] of 8 µg/mL (≈ 8.11 µM), an MIC [8] of 2 µg/mL (≈ 2.03 µM) and an MIC [9] of 8 µg/mL (≈ 8.11 µM). For the same compound, the MIC [10] was 0.015 µg/mL (≈ 0.0152 µM), the MIC [11] was 1 µg/mL (≈ 1.01 µM) and the MIC [12] was 8 µg/mL (≈ 8.11 µM). For the same compound, the MIC [13] was 0.06 µg/mL (≈ 0.0608 µM), the MIC [14] was 0.5 µg/mL (≈ 0.507 µM) and the MIC [15] was 0.06 µg/mL (≈ 0.0608 µM). It also gave an MIC [16] of 32 µg/mL (≈ 32.4 µM), an MIC [17] of 0.03 µg/mL (≈ 0.0304 µM) and an MIC [18] of 0.5 µg/mL (≈ 0.507 µM). The MIC [19] was > 128 µg/mL, the MIC [20] was 0.5 µg/mL (≈ 0.507 µM) and the MIC [21] was 128 µg/mL (≈ 130 µM). It also gave an MIC [22] of 0.03 µg/mL (≈ 0.0304 µM), an MIC [23] of 0.03 µg/mL (≈ 0.0304 µM) and an MIC [24] of 8 µg/mL (≈ 8.11 µM). For the same compound, the MIC [25] was 128 µg/mL (≈ 130 µM).
For CCOC(=O)[C@H]1[C@H](C)O[C@@H](O[C@H]2[C@H](N(C)C)[C@@H](O)[C@H](O[C@H]3[C@@H](CC=O)C[C@@H](C)[C@@H](O)CN(C)CCC[C@H](C/C=C/c4cccnc4)OC(=O)C[C@@H](OC(=O)CC)[C@@H]3OC)O[C@@H]2C)C[C@@]1(C)O, the MIC [1] was 1 µg/mL (≈ 1.07 µM), the MIC [2] was 0.25 µg/mL (≈ 0.267 µM) and the MIC [3] was > 128 µg/mL. For the same compound, the MIC [4] was 1 µg/mL (≈ 1.07 µM), the MIC [5] was > 128 µg/mL and the MIC [6] was 0.25 µg/mL (≈ 0.267 µM). It also gave an MIC [7] of 16 µg/mL (≈ 17.1 µM), an MIC [8] of 2 µg/mL (≈ 2.14 µM) and an MIC [9] of 8 µg/mL (≈ 8.55 µM). For the same compound, the MIC [10] was 0.015 µg/mL (≈ 0.016 µM), the MIC [11] was 1 µg/mL (≈ 1.07 µM) and the MIC [12] was 32 µg/mL (≈ 34.2 µM). The MIC [13] was 0.06 µg/mL (≈ 0.0641 µM), the MIC [14] was 0.5 µg/mL (≈ 0.534 µM) and the MIC [15] was 0.03 µg/mL (≈ 0.032 µM). For the same compound, the MIC [16] was 32 µg/mL (≈ 34.2 µM), the MIC [17] was 0.03 µg/mL (≈ 0.032 µM) and the MIC [18] was 0.5 µg/mL (≈ 0.534 µM). For the same compound, the MIC [19] was > 128 µg/mL, the MIC [20] was 0.5 µg/mL (≈ 0.534 µM) and the MIC [21] was > 128 µg/mL. For the same compound, the MIC [22] was 0.03 µg/mL (≈ 0.032 µM), the MIC [23] was 0.03 µg/mL (≈ 0.032 µM) and the MIC [24] was 32 µg/mL (≈ 34.2 µM). The MIC [25] was > 128 µg/mL.
